Experimental data from ChEMBL document CHEMBL4715758, “Hit-to-Lead Optimization of a Novel Class of Potent, Broad-Spectrum Trypanosomacides” (J Med Chem, 2016).
The source made the active and inactive calls. The calls are words filed in the database; no cut-off is given here.

Key:
[1] = test system: Trypanosoma brucei brucei; test: Antitrypanosomal activity against Trypanosoma brucei brucei Lister 427 strain blood stream form assessed as parasite growth inhibition at 10 uM incubated for 48 hrs by resazurin dye based fluorescence assay relative to control; format: functional; conditions: for inhibition at 10 µM: Lister 427, 48 h
Summary of the method: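 Alamar Blue (resazurin) growth-inhibition screen against T. b. brucei at 10 μM, the same assay used to find the original hit. Compounds reaching 50% or greater inhibition were then taken into concentration–response testing for IC50.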

[2] = test system: Trypanosoma cruzi; test: Antitrypanosomal activity against Trypanosoma cruzi Tulahuen strain trypomastigotes infected in rat H9c2 cells incubated for 72 hrs by DRAQ5 DNA dye based imaging analysis; format: functional, organism-based; conditions: H9c2, 72 h
[3] = Selectivity index, ratio of IC50 for cytotoxicity against rat H9c2 cells assessed as reduction in cell viability to IC50 for antitrypanosomal against Trypanosoma cruzi Tulahuen trypomastigotes infected in rat H9c2 cells; format: toxicity, cell-based; conditions: read-out: Ratio IC50
[4] = test system: Trypanosoma brucei brucei; test: Antitrypanosomal activity against Trypanosoma brucei brucei Lister 427 strain blood stream forms incubated for 48 hrs by resazurin dye based fluorescence assay; format: functional, organism-based; conditions: Lister 427, 48 h
[5] = Selectivity index, ratio of IC50 for cytotoxicity against human HEK293 cells assessed as reduction in cell viability to IC50 for antitrypanosomal activity against Trypanosoma brucei brucei Lister 427 blood stream form; format: toxicity, cell-based; conditions: read-out: Ratio IC50
[6] = test system: Trypanosoma cruzi; test: Antitrypanosomal activity against Trypanosoma cruzi Tulahuen strain trypomastigotes infected in rat H9c2 cells at 10 uM incubated for 72 hrs by DRAQ5 DNA dye based imaging analysis relative to control; format: functional
[7] = Metabolic stability in human liver microsomes assessed as degradation half-life measured after 60 mins in presence of NADPH generating system by LC-MS analysis; format: ADME, Microsome; conditions: read-out: T50
[8] = Intrinsic clearance in human liver microsomes assessed per mg protein measured after 60 mins in presence of NADPH generating system by LC-MS analysis; format: ADME, Microsome; conditions: read-out: CLH

O=C(CC1CC2CCC1C2)NCCc1csc(-c2ccccc2)n1 (racemic)
inhibition at 10 µM [1]: < 50%

O=C(NCCc1csc(-c2ccccc2)n1)C1CCCCC1
IC50 [2]: 0.32 µM

O=C(Cc1ccc2c(c1)OCO2)NCCc1csc(-c2ccccc2)n1
IC50 [2]: 40 µM
inhibition at 10 µM [1]: < 50%
selectivity ratio [3]: > 1.2

O=C(NCCc1csc(-c2ccccc2)n1)c1cccs1
IC50 [2]: 0.4 µM

COc1ccc(C(=O)NCCc2csc(-c3ccccc3)n2)cc1
inhibition at 10 µM [1]: < 50%

O=C(NCCc1csc(-c2ccccc2)n1)c1ccc[nH]1
IC50 [2]: 6.3 µM

CC(C)NC(=O)NCCc1csc(-c2ccccc2)n1
IC50 [4]: 0.9 µM
selectivity ratio [5]: 93
IC50 [2]: 1.6 µM
selectivity ratio [3]: > 31

O=C(Cc1ccccc1)NCCc1csc(-c2ccccc2)n1
inhibition at 10 µM [1]: < 50%

CC(C)N(C(=O)NCCc1csc(-c2ccccc2)n1)C(C)C
IC50 [4]: 9.6 µM
selectivity ratio [5]: 10
IC50 [2]: 32 µM
selectivity ratio [3]: > 1.5

O=C(NCCc1csc(-c2ccccc2)n1)c1cccnc1
IC50 [2]: 2.5 µM

O=C(NCCc1csc(-c2ccccc2)n1)c1cnco1
inhibition at 10 µM [6]: < 50%
inhibition at 10 µM [1]: < 50%

O=C(NCCc1csc(-c2ccccc2)n1)c1cc(Br)co1
IC50 [4]: 2.5 µM
selectivity ratio [5]: 12
IC50 [2]: 5 µM
selectivity ratio [3]: > 10

N#Cc1cccc(-c2nc(CCNC(=O)N3CCCCC3)cs2)c1
IC50 [4]: 0.28 µM
selectivity ratio [5]: 149

O=C(NCCc1csc(-c2cccc(Cl)c2)n1)N1CCCCC1
IC50 [4]: 0.16 µM
selectivity ratio [5]: 511

O=C(NCCc1csc(-c2ccccc2)n1)OCC1CC1
IC50 [4]: 0.97 µM
selectivity ratio [5]: 86
IC50 [2]: 3.2 µM
selectivity ratio [3]: > 15

O=C(NCCc1csc(-c2ccncc2)n1)C1CCCC1
IC50 [4]: 9.1 µM
selectivity ratio [5]: 9
IC50 [2]: 32 µM
selectivity ratio [3]: > 1.5

CC(C)N(C)C(=O)NCCc1csc(-c2ccccc2)n1
IC50 [4]: 0.39 µM
selectivity ratio [5]: 212
IC50 [2]: 1 µM
selectivity ratio [3]: > 50

CCC(=O)NCCc1csc(-c2ccccc2)n1
inhibition at 10 µM [6]: < 50%
inhibition at 10 µM [1]: < 50%

CCN(CC)C(=O)NCCc1csc(-c2ccccc2)n1
IC50 [4]: 0.26 µM
selectivity ratio [5]: 320
IC50 [2]: 1 µM
selectivity ratio [3]: > 50

COc1cccc(-c2nc(CCNC(=O)N3CCCCC3)cs2)c1
IC50 [4]: 0.67 µM
selectivity ratio [5]: 62

CC(C)(C)C(=O)NCCc1csc(-c2ccccc2)n1
IC50 [4]: 1.7 µM
selectivity ratio [5]: 50
IC50 [2]: 6.3 µM
selectivity ratio [3]: > 7.9

O=C(NCCc1csc(-c2cccs2)n1)C1CCCC1
IC50 [4]: 2.4 µM
selectivity ratio [5]: 35
IC50 [2]: 10 µM
selectivity ratio [3]: > 5

O=C(NCCc1csc(-c2cccnc2)n1)C1CCCC1
IC50 [4]: 6.6 µM
selectivity ratio [5]: 13
IC50 [2]: 20 µM
selectivity ratio [3]: > 2.5

CC(C)OC(=O)NCCc1csc(-c2ccccc2)n1
IC50 [4]: 0.22 µM
selectivity ratio [5]: 385
IC50 [2]: 0.4 µM
selectivity ratio [3]: > 125

N#Cc1cccc(C(=O)NCCc2csc(-c3ccccc3)n2)c1
IC50 [2]: 0.79 µM

O=C(NCCc1csc(-c2ccccc2)n1)N1CCCCCC1
IC50 [2]: 0.12 µM

O=C(NCCc1csc(-c2ccccc2)n1)c1ccoc1
IC50 [4]: 0.35 µM
selectivity ratio [5]: 240

Cc1ccc(C(=O)NCCc2csc(-c3ccccc3)n2)cc1
IC50 [2]: 40 µM
inhibition at 10 µM [1]: < 50%
selectivity ratio [3]: 1.2

O=S(=O)(NCCc1csc(-c2ccccc2)n1)c1ccccc1
IC50 [2]: 20 µM
inhibition [1]: inactive

O=C(NCCc1csc(-c2ccccc2)n1)c1cscn1
IC50 [4]: 1.2 µM
selectivity ratio [5]: 68

O=C(NCCc1csc(-c2ccccc2)n1)c1ccncc1
IC50 [2]: 40 µM

Cc1ccc(-c2nc(CCNC(=O)N3CCCCC3)cs2)cc1
IC50 [4]: 3.7 µM
selectivity ratio [5]: 22

Cc1ccccc1C(=O)NCCc1csc(-c2ccccc2)n1
IC50 [4]: 3.3 µM
selectivity ratio [5]: 2.5
IC50 [2]: 3.2 µM
selectivity ratio [3]: > 15

N#Cc1ccccc1C(=O)NCCc1csc(-c2ccccc2)n1
inhibition at 10 µM [1]: < 50%

N#Cc1ccccc1-c1nc(CCNC(=O)N2CCCCC2)cs1
IC50 [4]: 0.56 µM
selectivity ratio [5]: 148
IC50 [2]: 0.79 µM
selectivity ratio [3]: > 63

O=C(NCCc1csc(-c2ccccc2)n1)c1cccc(S(F)(F)(F)(F)F)c1
inhibition at 10 µM [6]: < 50%
inhibition at 10 µM [1]: < 50%

O=C(NCCc1csc(-c2cccnc2)n1)c1ccccc1
IC50 [2]: 40 µM

Cc1ccccc1-c1nc(CCNC(=O)N2CCCCC2)cs1
IC50 [4]: 0.19 µM
selectivity ratio [5]: 439

Cc1cccc(C(=O)NCCc2csc(-c3ccccc3)n2)c1
IC50 [4]: 3.9 µM
selectivity ratio [5]: 21
IC50 [2]: 6.3 µM
selectivity ratio [3]: > 7.9

O=C(NCCc1csc(-c2ccccc2)n1)c1cccc(C(F)(F)F)c1
IC50 [4]: 11.6 µM
selectivity ratio [5]: 1.8
inhibition at 10 µM [6]: < 50%

O=C(NCCc1csc(-c2ccccc2)n1)C1CCOCC1
IC50 [4]: 5 µM
selectivity ratio [5]: 17

O=C(NCCc1csc(-c2ccccc2)n1)c1ccco1
IC50 [2]: 2 µM

O=C(NCCc1csc(-c2ccccn2)n1)C1CCCC1
IC50 [4]: 4 µM
selectivity ratio [5]: 21

O=C(NCCc1csc(-c2ccccc2)n1)c1cccc2ccccc12
inhibition at 10 µM [1]: < 50%

N#Cc1ccc(C(=O)NCCc2csc(-c3ccccc3)n2)cc1
IC50 [2]: 0.4 µM
inhibition at 10 µM [1]: < 50%
selectivity ratio [3]: > 126

CC(C)(C)OC(=O)NCCc1csc(-c2ccccc2)n1
inhibition at 10 µM [1]: < 50%

O=C(NCCc1csc(-c2ccccc2)n1)C1CC2C=CC1O2 (racemic)
IC50 [4]: 5.5 µM
selectivity ratio [5]: 15

O=C(NCCc1csc(-c2ccc(Cl)cc2)n1)N1CCCCC1
IC50 [4]: 1.5 µM
selectivity ratio [5]: 55

Cc1ccc(C(=O)NCCc2csc(-c3ccccc3)n2)o1
IC50 [4]: 1.9 µM
selectivity ratio [5]: 22

O=CNCCc1csc(-c2ccccc2)n1
inhibition at 10 µM [6]: < 50%
inhibition at 10 µM [1]: < 50%

O=S(=O)(NCCc1csc(-c2ccccc2)n1)N1CCCC1
IC50 [2]: 32 µM
inhibition [1]: inactive

CC(=O)NCCc1csc(-c2ccccc2)n1
inhibition at 10 µM [6]: < 50%
inhibition at 10 µM [1]: < 50%

O=C(NCCc1csc(-c2ccccc2)n1)c1ccc(Cl)cc1
inhibition at 10 µM [1]: < 50%

O=C(NCCc1csc(-c2ccccc2)n1)N1CCOCC1
IC50 [2]: 3.2 µM

O=C(NCCc1csc(-c2ccccc2)n1)C1CCCC1
half-life [7]: 6 min
microsomal CLint [8]: 296 µL/min/mg

O=C(NCCc1csc(-c2ccncc2)n1)c1ccccc1
IC50 [2]: 32 µM

O=C(NCCc1csc(-c2ccccc2)n1)c1ccccc1O
IC50 [4]: 2.3 µM
selectivity ratio [5]: 18
IC50 [2]: 7.9 µM
selectivity ratio [3]: > 3

COc1ccc(-c2nc(CCNC(=O)N3CCCCC3)cs2)cc1
inhibition at 10 µM [6]: < 50%
inhibition at 10 µM [1]: > 50%

COc1ccccc1-c1nc(CCNC(=O)N2CCCCC2)cs1
IC50 [4]: 0.5 µM
selectivity ratio [5]: 168

COc1ccccc1C(=O)NCCc1csc(-c2ccccc2)n1
IC50 [4]: 10.6 µM
selectivity ratio [5]: 2
IC50 [2]: 10 µM
selectivity ratio [3]: > 5

CS(=O)(=O)c1cccc(C(=O)NCCc2csc(-c3ccccc3)n2)c1
IC50 [4]: 8.5 µM
selectivity ratio [5]: 4.9
IC50 [2]: 40 µM
selectivity ratio [3]: > 1.2

O=C(NCCc1csc(-c2ccccc2)n1)c1ccon1
IC50 [4]: 0.74 µM
selectivity ratio [5]: 113
IC50 [2]: 2.5 µM
selectivity ratio [3]: > 19

N#Cc1ccc(-c2nc(CCNC(=O)N3CCCCC3)cs2)cc1
IC50 [4]: 0.33 µM
selectivity ratio [5]: 125

O=C(NCCc1csc(-c2ccccn2)n1)c1ccccc1
IC50 [2]: 6.3 µM

O=C(NCCc1csc(-c2ccccc2)n1)c1cnccn1
IC50 [4]: 4.1 µM
selectivity ratio [5]: 20
IC50 [2]: 32 µM
selectivity ratio [3]: > 1.5

CC(C)C(=O)NCCc1csc(-c2ccccc2)n1
IC50 [4]: 5.3 µM
selectivity ratio [5]: 16
IC50 [2]: 40 µM
selectivity ratio [3]: > 1.2

COc1cccc(C(=O)NCCc2csc(-c3ccccc3)n2)c1
IC50 [4]: 1.9 µM
selectivity ratio [5]: 26
IC50 [2]: 3.2 µM
selectivity ratio [3]: > 15

C#Cc1cccc(C(=O)NCCc2csc(-c3ccccc3)n2)c1
IC50 [4]: 0.76 µM
selectivity ratio [5]: 27

O=C(NCCc1csc(-c2ccccc2)n1)c1cccc(O)c1
inhibition at 10 µM [1]: < 50%

C[Si](C)(C)C#Cc1cccc(C(=O)NCCc2csc(-c3ccccc3)n2)c1
IC50 [4]: 3.6 µM
selectivity ratio [5]: 2.9
IC50 [2]: 2 µM
selectivity ratio [3]: > 12

O=C(NCCc1csc(-c2ccccc2)n1)n1cccc1
IC50 [4]: 1.1 µM
selectivity ratio [5]: 38

O=C(NCCc1csc(-c2ccccc2)n1)OC1CCCC1
IC50 [4]: 0.3 µM
selectivity ratio [5]: 280
IC50 [2]: 0.4 µM
selectivity ratio [3]: > 125

O=C(NCCc1csc(-c2ccccc2)n1)c1ccc2ccccc2c1
IC50 [2]: 16 µM
inhibition at 10 µM [1]: < 50%
selectivity ratio [3]: > 3.1
